# Screening results: PubChem BioAssay, The Scripps Research Institute Molecular Screening Center
# PRMT1 FP inh: blocks human protein arginine methyltransferase 1. inhibition, % at 2.79 µM. recombinant PRMT1, activity-based probe fluorescence polarization. Q99873. 370,000 tested, 1.3% active. AID 652257;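 active means inhibition above about 21% made by adding two undisclosed values, limit read from the data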
# Target sequence (Q99873 whole entry, looked up): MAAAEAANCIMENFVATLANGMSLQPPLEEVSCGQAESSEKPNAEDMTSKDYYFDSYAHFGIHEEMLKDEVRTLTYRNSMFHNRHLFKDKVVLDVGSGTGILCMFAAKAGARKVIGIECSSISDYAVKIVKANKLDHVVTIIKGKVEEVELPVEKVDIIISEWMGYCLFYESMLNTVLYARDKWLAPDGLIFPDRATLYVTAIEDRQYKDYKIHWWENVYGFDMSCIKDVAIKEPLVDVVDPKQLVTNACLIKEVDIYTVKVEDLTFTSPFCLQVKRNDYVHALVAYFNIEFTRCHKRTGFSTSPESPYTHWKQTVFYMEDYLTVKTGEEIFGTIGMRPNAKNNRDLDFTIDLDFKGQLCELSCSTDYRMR
# mABHD4 FP: inhibits mouse alpha/beta hydrolase domain 4 | inhibition, % at 8.92 µM | purified mABHD4, FP-Rh probe fluorescence polarization | 370,000 tested, 0.54% active;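 active means inhibition exceeding the mean over every tested compound plus 3 SD, cut at about 30% in these data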;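 further: 0% = plate median of compound wells and 100% = S159A mutant with DMSO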
# Target sequence (Q8VD66 whole entry, looked up, the tested form may be a part): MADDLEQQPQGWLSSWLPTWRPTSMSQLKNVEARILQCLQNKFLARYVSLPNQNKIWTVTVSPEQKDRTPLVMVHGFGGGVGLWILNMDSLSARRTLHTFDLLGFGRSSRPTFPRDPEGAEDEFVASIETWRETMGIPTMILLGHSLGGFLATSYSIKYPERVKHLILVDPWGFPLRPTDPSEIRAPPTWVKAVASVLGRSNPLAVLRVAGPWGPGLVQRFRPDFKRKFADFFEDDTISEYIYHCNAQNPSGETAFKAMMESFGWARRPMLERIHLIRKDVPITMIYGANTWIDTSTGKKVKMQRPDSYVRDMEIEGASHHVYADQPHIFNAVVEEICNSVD
#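 Assay system: mouse ABHD4 enzyme, wild type / Also added: fluorescent activity-based probe FP-Rh / Doses: single nominal dose of 8.92 µM, 0.89% DMSO final / Timing: 45 min compound pre-incubation plus 60 min probe step, 25 °C / Signal: FP readout, ex 525 nm / em 598 nm / Control set: S159A mutant/DMSO as 100%, compound-well median as 0%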
# SIAE primary: human SIAE inhibition, primary screen | inhibition, % at 9.66 µM | 370,000 tested, 0.69% active | Q9HAT2 | AID 1053197 | SIAE FP-Rh probe binding, fluorescence polarization;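 active means inhibition above a cutoff: mean of compounds within the control limits plus 3 SD of those, cut at about 17% in these data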;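 further: 0% = plate median of compound wells and 100% = probe without SIAE protein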
# rCAG RNA binder: molecules binding r(CAG) RNA repeats; 370,000 tested, 1.3% active; AID 651821; inhibition, % at 3 µM; r(CAG) RNA repeat, TO-PRO-1 dye displacement fluorescence;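 active means inhibition above the plate cutoff, the mean of all test compounds on that plate plus 3 SD, cut at about 35% in these data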;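 further: 0% = DMSO alone and 100% = 100 µM mitoxantrone as full dye displacement; higher means more dye released from RNA so lower well fluorescence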
# TCR-CD3 inh: blocks the human TCR-CD3 interaction; TAMRA-labeled TCR probe fluorescence, biochemical; inhibition, % at 9.4 µM; 360,000 tested, 0.37% active; in the data active means inhibition above about 19%;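 further: recombinant mutant TCR 2C K166C tagged with TAMRA read by polarization; 0% = receptor in buffer alone and 100% = receptor with positive control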
# rCAG bind conf: r(CAG) RNA repeat binding, confirmation. AID 652065. inhibition, % at 3 µM. shares compounds with rCAG RNA binder. 4,300 tested, 70% active. TO-PRO-1 dye displacement fluorescence;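 active means inhibition above a per-plate cutoff, the mean inhibition of sample wells plus 3 SD, cut at about 35% in these data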;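 further: loss of TO-PRO-1 fluorescence as compound displaces dye from 1x1 AA loop RNA; 0% = DMSO only wells and 100% = 100 µM mitoxantrone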
# DNA CAG counter: counter-screen for rCAG RNA binders: DNA CAG dye complex inhibitors | shares compounds with rCAG RNA binder | d(CAG) DNA oligo TO-PRO-1 dye displacement, fluorescence | inhibition, % at 3 µM | 4,300 tested, 94% active | AID 652068;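 active means inhibition above its plate's cutoff, the mean test-well inhibition plus 3 SD, cut at about 4.8% in these data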;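 further: 0% = DNA dye mix with DMSO and 100% = 100 µM mitoxantrone; hits displace the dye from DNA and so lower well fluorescence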
# PRMT1 confirm: PRMT1 (human) inhibition, FP confirmation. shares compounds with PRMT1 FP inh. recombinant His-PRMT1, activity-based probe fluorescence polarization. inhibition, % at 2.79 µM. 3,300 tested, 42% active;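 active means mean inhibition across replicates above the hit cutoff derived for the earlier primary screen, cut at about 22% in these data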
# mABHD4 conf: ABHD4 (mouse) inhibition, FP confirmation | AID 720658 | purified mABHD4, FP-Rh probe fluorescence polarization | 1,800 tested, 55% active | inhibition, % at 8.92 µM | shares compounds with mABHD4 FP;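 active means mean inhibition across replicates above the hit cutoff set in the primary screen, cut at about 30% in these data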;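 further: 0% = wild-type ABHD4 with DMSO and 100% = catalytically dead S159A mutant with DMSO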
# * = called active by the depositor; i = inactive; nt = not tested or not shown. The list is not random: actives were taken first. Their share in the collection is about 3.3%.
SMILES,PRMT1 FP inh,mABHD4 FP,SIAE primary,rCAG RNA binder,TCR-CD3 inh,PRMT1 confirm,others
O=[N+]([O-])c1oc2ccc3ccccc3c2c1CCO,-2.9,4.1,-0.4,3.5,4.0,nt,
CCc1ccc(/C=C(/C#N)C(N)=S)cc1,30.3*,6.2,0.6,4.7,-2.3,5.2,
O=[N+]([O-])c1ccc(N2CCOCC2)c2c1no[n+]2[O-],26.7*,-22.3,-8.7,0.5,4.7,2.0,
C=CCn1c(O)c(C(CC)=Nc2cccc(C(=O)O)c2)c(=O)[nH]c1=O,10.8,9.0,3.3,-2.7,-8.1,nt,
N#CSCC(=O)N1c2ccccc2CCc2ccccc21,57.7*,-0.2,1.3,-0.2,0.7,49.8*,
COP(=S)(OC)SCN1C(=O)c2ccccc2C1=O,59.0*,-0.1,5.4,2.2,4.6,75.6*,
c1cncc(CNCCN2CCNCC2)c1,-1.6,-19.5,1.7,0.9,-8.2,nt,
COc1ccc(CN2C(=O)NC(=O)/C(=C/c3cc(OC)c(OC)c(OC)c3)C2=O)cc1,9.4,2.5,6.6,15.0,-3.5,nt,
CC1CN1P(=S)(c1ccccc1)N1CC1C (configuration not stated),35.9*,7.2,1.5,1.1,-2.0,3.1,
Cc1[nH]c2ccccc2c1C(=O)C(=O)N1CCC2(CC1)OCCO2,8.8,-9.4,-7.9,0.1,-17.2,nt,
Cc1cc2c(C(F)(F)F)cc(=O)oc2c2c1NCCC2,38.4*,15.0,4.9,-23.9,-4.1,58.5*,
C=CCNC(=S)/N=C/c1c(O)[nH]c(=O)[nH]c1=O,14.7,6.0,0.1,-7.3,-3.8,nt,
O=[N+]([O-])c1ccc(N2CCOCC2)c2cccnc12,-1.5,1.8,5.3,-0.9,-2.8,nt,
O=P(C(Cl)Cl)(N1CCOCC1)N1CCOCC1,0.0,-6.5,6.1,-0.1,4.4,nt,
CC(C)(O)C1C2OC(=O)C1C1(O)CC3OC34C(=O)OC2C14C (configuration not stated),-0.8,2.9,-2.3,2.4,3.8,nt,
Cn1cnc([N+](=O)[O-])c1Sc1ccc([N+](=O)[O-])cc1,47.5*,-2.1,-2.4,1.4,-9.5,12.5,
Cc1cc(Cl)ccc1OCCCC(=O)NCc1cccs1,-1.4,-16.3,-4.9,-4.0,4.2,nt,
O=C(O)c1cccc2c1NC(c1cccc([N+](=O)[O-])c1)C1CC(Sc3ccccc3[N+](=O)[O-])C(Cl)C21 (configuration not stated),22.8*,29.6*,16.8,76.2*,5.9,nt,rCAG bind conf=92.3*;DNA CAG counter=74.1*;mABHD4 conf=54.6*
CCC(C)n1c(O)c(/C=N/N2CCOCC2)c(=O)[nH]c1=S (configuration not stated),-0.2,-6.6,3.1,36.3*,6.1,nt,rCAG bind conf=2.3;DNA CAG counter=0.1
COc1ccc(C(C)=O)cc1Cc1c(O)[nH]c(=S)[nH]c1=O,28.0*,5.1,-1.2,10.5,1.4,-0.6,
Cc1cc2c(C(C)C)c(O)c(O)c(C=O)c2c(O)c1-c1c(C)cc2c(C(C)C)c(O)c(O)c(C=O)c2c1O,25.5*,92.4*,18.6*,97.2*,5.1,nt,rCAG bind conf=94.4*;DNA CAG counter=80.9*
Cc1ccc(OC(=O)N(C)C[C@@H]2OCc3cnnn3CCCC(=O)N([C@@H](C)CO)C[C@@H]2C)cc1,2.5,-1.5,4.3,-1.2,-4.1,nt,
O=C(O)Cn1cc(/C=C2\C(=O)NC(=O)N(Cc3ccco3)C2=O)c2ccccc21,27.5*,-2.1,-6.9,44.5*,2.0,20.4,rCAG bind conf=61.9*;DNA CAG counter=22.5*
C=CCN1C(=O)NC(=O)/C(=C/c2cccn2C)C1=O,3.8,2.4,5.0,5.2,-6.6,nt,
CN(c1ccc(O)cc1)c1ccc([N+](=O)[O-])c2nonc12,-0.1,8.9,6.6,4.4,-2.2,nt,
SMILES,PRMT1 FP inh,mABHD4 FP,SIAE primary,rCAG RNA binder,TCR-CD3 inh,PRMT1 confirm,others
CN1C(=O)/C(=C\c2ccc(Br)s2)C(=O)NC1=S,0.5,-29.6,-45.0,10.1,-13.4,nt,
CCOC(=O)[C@]12Cc3cc4ccccc4cc3[C@H]1N(Cc1ccccc1)C(=O)c1cc(OC)ccc12,-5.6,-12.3,-4.8,5.2,-4.0,nt,
CCOc1ccc(N2C(=O)NC(=O)/C(=C/c3cnc(SC)nc3)C2=O)cc1,10.8,5.1,-3.0,2.8,-2.4,nt,
CCOc1cccc(=NC2CCCCC2)c2c(C)n(C)c(C)c12,46.7*,13.6,7.0,-1.2,4.1,3.6,
CN(CC1COc2ccccc2O1)c1nc(-c2cccnc2)nc2ccccc12 (configuration not stated),-1.3,-10.7,-5.2,-1.4,4.2,nt,
COC1C(OC(=O)c2ccc(C)[nH]2)C(O)C(Oc2ccc3c(O)c(NC(=O)c4ccc(O)c(CC=C(C)C)c4)c(=O)oc3c2Cl)OC1(C)C (configuration not stated),8.8,-43.4,-3.9,77.2*,0.3,nt,rCAG bind conf=89.0*;DNA CAG counter=69.6*
O=C(N/N=C1/CN2CCC1CC2)c1cc2ccccc2cc1O,1.7,38.7*,17.2*,48.6*,9.2,nt,rCAG bind conf=6.7;DNA CAG counter=2.2;mABHD4 conf=18.6
Cc1ccc(OC(F)F)c(N2C(=O)C3C4CCC(O4)C3C2=O)c1 (configuration not stated),0.0,5.5,-4.9,1.7,4.7,nt,
Cn1cccc1/C=C1/C(=O)NC(=O)N(Cc2ccccc2)C1=O,14.1,1.8,4.7,49.4*,2.4,nt,rCAG bind conf=4.7;DNA CAG counter=3.5
Cn1cccc1/C=C1/C(=O)NC(=S)N(Cc2ccc(F)cc2)C1=O,26.8*,49.2*,12.0,74.0*,-4.2,64.7*,rCAG bind conf=51.4*;DNA CAG counter=30.2*;mABHD4 conf=57.2*
Cc1ccc(N2C(=O)NC(=O)/C(=C\c3cccn3C(C)(C)C)C2=O)cc1,1.6,4.0,10.7,-5.4,3.9,nt,
O=C1NC(=O)C(=Cc2ccc(SC3CCCCC3)o2)C(=O)N1,26.4*,8.7,-6.1,30.9,-1.8,4.1,
Cn1cccc1/C=C1/C(=O)NC(=O)N(Cc2ccc(F)cc2)C1=O,5.9,8.7,7.3,40.6*,-4.2,nt,rCAG bind conf=7.7;DNA CAG counter=3.4
c1ccc(Cc2cnc(N3CCNCC3)nc2)cc1,45.0*,2.0,-10.3,2.0,1.2,13.1,
NC(=S)/N=C/c1c(O)[nH]c(=O)[nH]c1=O,34.4*,2.8,-5.3,-2.9,10.4,4.0,
C=CCn1c(O)c(/C(C)=N/NC(=S)Nc2ccccc2)c(=O)[nH]c1=O,13.5,4.7,2.9,37.3*,1.7,nt,rCAG bind conf=44.2*;DNA CAG counter=13.2*
CCN(C(=O)COC(=O)c1cc(C)n(C2CC2)c1C)c1ccccc1,-0.5,5.5,-2.7,-0.7,1.4,nt,
CC1CN1P(=O)(Oc1ccccc1)N1CC1C (configuration not stated),-0.1,-6.0,0.1,3.2,0.6,nt,
Clc1cc(Cl)c(-c2cc(Cl)c(Cl)cc2Cl)cc1Cl,-8.7,-1.9,1.3,0.3,5.5,nt,
S=P(NCCNP(=S)(N1CC1)N1CC1)(N1CC1)N1CC1,58.1*,-5.6,1.8,2.4,-0.6,-4.3,
O=C(c1cc(Cl)cc(Cl)c1)N1Cc2ccccc2-n2nncc2C1,-2.4,5.0,-13.1,0.7,8.3,nt,
Cc1ccc(-n2c(=S)[nH]c3ccccc3c2=O)cc1C,-4.4,6.6,1.4,5.6,-0.3,nt,
CC1CC(C)OP(=O)(OCCC#N)O1 (configuration not stated),3.6,-8.3,2.5,3.2,-3.1,nt,
